Results as given in ChEMBL document CHEMBL4689842, “EUbOPEN Chemogenomics Library wave 1” (2021).

System: Fibroblast
Assay: Multiplex assay against human fibroblast
Assay type: toxicity, cell-based
How it was run: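 Compound was added to live cells that had been stained at seeding with Hoechst33342, BioTracker Green Microtubule Cytoskeleton Dye, MitoTracker Red and Annexin V Alexa Fluor 680, and imaging followed on a CQ1 microscope at 37°C and 5% CO2. CellPathfinder machine-learning gating divided cells into Hoechst high-intensity objects or normal cells, normal cells into healthy, pyknosed or fragmented nuclei, and pyknosed cells into mitotic or apoptotic. Tubulin, mitochondrial-mass and membrane-permeability phenotypes are per cents of healthy-nucleus cells.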

[1] = 12 h, 1 µM, compound concentration 1 uM, replicate 1
[2] = 12 h, 1 µM, compound concentration 1 uM, replicate 2
[3] = 12 h, 10 µM, compound concentration 10 uM, replicate 1
[4] = 12 h, 10 µM, compound concentration 10 uM, replicate 2
[5] = 24 h, 1 µM, compound concentration 1 uM, replicate 1
[6] = 24 h, 1 µM, compound concentration 1 uM, replicate 2
[7] = 24 h, 10 µM, compound concentration 10 uM, replicate 1
[8] = 24 h, 10 µM, compound concentration 10 uM, replicate 2
[9] = 48 h, 1 µM, compound concentration 1 uM, replicate 1
[10] = 48 h, 1 µM, compound concentration 1 uM, replicate 2
[11] = 48 h, 10 µM, compound concentration 10 uM, replicate 1
[12] = 48 h, 10 µM, compound concentration 10 uM, replicate 2

## CNc1nc(NCc2ccc(NS(C)(=O)=O)cc2Cl)cc(-c2ccccn2)n1
[1]
  Population Apoptotic (%): 70%
  Population Fragmented Nuclei (%): 22%
  Population Healthy Nuclei (%): 41%
  Population Hoechst High Intensity Objects (%): 7%
  Population Membrane Permeable-Phenotype (%): 22%
  Population Mitochondria Different-Phenotype (%): 4%
  Population Mitotic Cells (%): 29%
  Population Normal (%): 92%
  Population Pyknosed Nuclei (%): 36%
  Population Tubulin-Different-Phenotype (%): 41%
  Total Cell Count: 164
[2]
  Population Apoptotic (%): 33%
  Population Fragmented Nuclei (%): 11%
  Population Healthy Nuclei (%): 82%
  Population Hoechst High Intensity Objects (%): 8%
  Population Membrane Permeable-Phenotype (%): 0%
  Population Mitochondria Different-Phenotype (%): 9%
  Population Mitotic Cells (%): 66%
  Population Normal (%): 91%
  Population Pyknosed Nuclei (%): 5%
  Population Tubulin-Different-Phenotype (%): 11%
  Total Cell Count: 61
[3]
  Population Apoptotic (%): 60%
  Population Fragmented Nuclei (%): 23%
  Population Healthy Nuclei (%): 39%
  Population Hoechst High Intensity Objects (%): 17%
  Population Membrane Permeable-Phenotype (%): 21%
  Population Mitochondria Different-Phenotype (%): 15%
  Population Mitotic Cells (%): 39%
  Population Normal (%): 82%
  Population Pyknosed Nuclei (%): 36%
  Population Tubulin-Different-Phenotype (%): 82%
  Total Cell Count: 142
[4]
  Population Apoptotic (%): 57%
  Population Fragmented Nuclei (%): 6%
  Population Healthy Nuclei (%): 81%
  Population Hoechst High Intensity Objects (%): 9%
  Population Membrane Permeable-Phenotype (%): 12%
  Population Mitochondria Different-Phenotype (%): 32%
  Population Mitotic Cells (%): 42%
  Population Normal (%): 90%
  Population Pyknosed Nuclei (%): 11%
  Population Tubulin-Different-Phenotype (%): 30%
  Total Cell Count: 56
[5]
  Population Apoptotic (%): 70%
  Population Fragmented Nuclei (%): 25%
  Population Healthy Nuclei (%): 53%
  Population Hoechst High Intensity Objects (%): 11%
  Population Membrane Permeable-Phenotype (%): 23%
  Population Mitochondria Different-Phenotype (%): 7%
  Population Mitotic Cells (%): 29%
  Population Normal (%): 88%
  Population Pyknosed Nuclei (%): 20%
  Population Tubulin-Different-Phenotype (%): 43%
  Total Cell Count: 169
[6]
  Population Apoptotic (%): 25%
  Population Fragmented Nuclei (%): 8%
  Population Healthy Nuclei (%): 85%
  Population Hoechst High Intensity Objects (%): 1%
  Population Membrane Permeable-Phenotype (%): 0%
  Population Mitochondria Different-Phenotype (%): 11%
  Population Mitotic Cells (%): 75%
  Population Normal (%): 98%
  Population Pyknosed Nuclei (%): 5%
  Population Tubulin-Different-Phenotype (%): 11%
  Total Cell Count: 67
[7]
  Population Apoptotic (%): 64%
  Population Fragmented Nuclei (%): 31%
  Population Healthy Nuclei (%): 46%
  Population Hoechst High Intensity Objects (%): 27%
  Population Membrane Permeable-Phenotype (%): 18%
  Population Mitochondria Different-Phenotype (%): 18%
  Population Mitotic Cells (%): 35%
  Population Normal (%): 72%
  Population Pyknosed Nuclei (%): 22%
  Population Tubulin-Different-Phenotype (%): 77%
  Total Cell Count: 174
[8]
  Population Apoptotic (%): 50%
  Population Fragmented Nuclei (%): 20%
  Population Healthy Nuclei (%): 66%
  Population Hoechst High Intensity Objects (%): 10%
  Population Membrane Permeable-Phenotype (%): 4%
  Population Mitochondria Different-Phenotype (%): 26%
  Population Mitotic Cells (%): 50%
  Population Normal (%): 89%
  Population Pyknosed Nuclei (%): 12%
  Population Tubulin-Different-Phenotype (%): 17%
  Total Cell Count: 71
[9]
  Population Apoptotic (%): 77%
  Population Fragmented Nuclei (%): 29%
  Population Healthy Nuclei (%): 63%
  Population Hoechst High Intensity Objects (%): 17%
  Population Membrane Permeable-Phenotype (%): 23%
  Population Mitochondria Different-Phenotype (%): 7%
  Population Mitotic Cells (%): 22%
  Population Normal (%): 82%
  Population Pyknosed Nuclei (%): 7%
  Population Tubulin-Different-Phenotype (%): 46%
  Total Cell Count: 155
[10]
  Population Apoptotic (%): 50%
  Population Fragmented Nuclei (%): 28%
  Population Healthy Nuclei (%): 69%
  Population Hoechst High Intensity Objects (%): 8%
  Population Membrane Permeable-Phenotype (%): 4%
  Population Mitochondria Different-Phenotype (%): 2%
  Population Mitotic Cells (%): 50%
  Population Normal (%): 91%
  Population Pyknosed Nuclei (%): 2%
  Population Tubulin-Different-Phenotype (%): 38%
  Total Cell Count: 105
[11]
  Population Apoptotic (%): 70%
  Population Fragmented Nuclei (%): 29%
  Population Healthy Nuclei (%): 61%
  Population Hoechst High Intensity Objects (%): 36%
  Population Membrane Permeable-Phenotype (%): 20%
  Population Mitochondria Different-Phenotype (%): 12%
  Population Mitotic Cells (%): 30%
  Population Normal (%): 63%
  Population Pyknosed Nuclei (%): 9%
  Population Tubulin-Different-Phenotype (%): 84%
  Total Cell Count: 168
[12]
  Population Apoptotic (%): 100%
  Population Fragmented Nuclei (%): 27%
  Population Healthy Nuclei (%): 71%
  Population Hoechst High Intensity Objects (%): 41%
  Population Membrane Permeable-Phenotype (%): 15%
  Population Mitochondria Different-Phenotype (%): 3%
  Population Mitotic Cells (%): 0%
  Population Normal (%): 58%
  Population Pyknosed Nuclei (%): 1%
  Population Tubulin-Different-Phenotype (%): 79%
  Total Cell Count: 203
